Consider 10 compounds from ChEMBL document CHEMBL1131179, “Structural optimization affording 2-(R)-(1-(R)-3, 5-bis(trifluoromethyl)phenylethoxy)-3-(S)-(4-fluoro)phenyl-4- (3-oxo-1,2,4-triazol-5-yl)methylmorpholine, a potent, orally active, long-acting morpholine acetal human NK-1 receptor antagonist” (J Med Chem, 1998).

For test [1], the system named is Cavia porcellus. In words: Inhibition of resiniferatoxin-induced systemic vascular leakage in guinea pig (SYVAL) upon oral administration at 1 hr. Format: functional. Particulars: read-out: ID50 (the source's name). The procedure, abridged:
(§1)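 Guinea pigs dosed orally 1 or 24 h before iv resiniferatoxin challenge (400 µL/kg over 30 s, penile vein), given 10 min after Evans Blue. Killed 10 min post-challenge. Bladder, trachea and esophagus dried (24 h, 65 °C) and extracted with plasma in formamide (65 °C, 24 h). Extravasation read at OD620-650 against plasma, as mg plasma/g dry tissue. n = 4-12 per point; ID50 by nonlinear least-squares regression of mean data.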

For test [2], the system named is Gerbillinae. The test can be described thus: Inhibition of GR 73632-induced foot tapping in gerbils upon intravenous administration of compound. Format: functional. The conditions noted are these: read-out: ID50 (the source's name). The gist of the method: (§2)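 Male or female Mongolian gerbils (35–70 g) under isoflurane/oxygen anaesthesia. Test compound or vehicle is given iv into the jugular vein at 5 mL/kg. At 0, 4 or 24 h, GR 73,632 (3 pmol) is infused icv via a needle 4.5 mm below bregma. Hind foot tapping is timed for 5 min after recovery. 3–9 animals per dose. ID50 by nonlinear least-squares regression of mean data.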

The test system of test [3] is Cavia porcellus. The test can be described thus: Inhibition of resiniferatoxin-induced systemic vascular leakage in guinea pig (SYVAL) upon oral administration at 24 hr r. It is filed as functional. The gist of the method:
as §1

The subject of test [4] is Gerbillinae. The test can be described thus: Inhibition of GR 73632-induced foot tapping in gerbils upon intravenous administration of compound after 24 hr. It is filed as functional. The conditions noted are these: read-out: ID50 (the source's name). The gist of the method:
as §2

The next test deals with Substance-P receptor (Homo sapiens, UniProt P25103). In words: Displacement of [125I]-labeled SP from the human Tachykinin receptor 1 expressed in CHO cells. Format: cell-based.
Chain of Substance-P receptor (P25103 whole entry): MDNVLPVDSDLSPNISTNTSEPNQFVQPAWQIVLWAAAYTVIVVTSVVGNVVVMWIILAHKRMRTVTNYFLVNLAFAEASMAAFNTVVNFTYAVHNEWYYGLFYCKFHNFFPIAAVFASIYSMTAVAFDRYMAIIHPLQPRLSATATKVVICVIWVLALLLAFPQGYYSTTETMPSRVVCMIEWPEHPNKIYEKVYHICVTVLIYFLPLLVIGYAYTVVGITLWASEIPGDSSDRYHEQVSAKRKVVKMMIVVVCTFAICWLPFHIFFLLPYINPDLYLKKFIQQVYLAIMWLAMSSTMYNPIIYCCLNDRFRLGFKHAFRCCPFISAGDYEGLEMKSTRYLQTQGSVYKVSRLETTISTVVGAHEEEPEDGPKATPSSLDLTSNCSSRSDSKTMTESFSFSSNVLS
The subject of test [5] is Gerbillinae. In words: Inhibition of GR 73632-induced foot tapping in gerbils upon intravenous administration of compound after 4 hr. Format: functional. Particulars: read-out: ID50 (the source's name). The procedure, abridged: as §2
The subject of test [6] is Mustela putorius furo. The test can be described thus: compound was tested for antiemetic action in ferret at 3 mg/kg after peroral administration followed by emetogen (cisplatin) challenge at 10 mg/kg, iv after 60 min.
The test system of test [7] is Mustela putorius furo. In words: compound was tested for antiemetic action in ferret at 3 mg/kg after peroral administration followed by emetogen (apomorphine) challenge at 0.25 mg/kg, sc. It is filed as functional.
Test [8] relates to Mustela putorius furo. The test can be described thus: compound was tested for antiemetic action in ferret at 3 mg/kg after peroral administration followed by emetogen (cisplatin) challenge at 10 mg/kg, iv after 60 min. The source holds these as a separate data set.
Test [9] deals with Mustela putorius furo. The test is described as above. The source holds these as a separate data set.
In test [10] the test system is Mustela putorius furo. In words: compound was tested for antiemetic action in ferret at 3 mg/kg after peroral administration followed by emetogen (morphine) challenge at 0.5 mg/kg, sc. It is filed as functional. The procedure, abridged:
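Male ferrets (1.0–2.0 kg) receive 3.0 mg/kg po in 0.5% Methocel or vehicle. 60 min later they get a sc emetogen: apomorphine or morphine 0.5 mg/kg. Retches and vomits are counted for 30 min versus vehicle controls. 4–7 animals per group.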

Test [11] deals with Mustela putorius furo. In words: compound was tested for antiemetic action in ferret at 0.3 mg/kg after intravenous administration followed by emetogen (cisplatin) challenge at 10 mg/kg, iv after 3 min. It is filed as functional. The procedure, abridged:
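Male ferrets (1.0–2.0 kg) under halothane receive 0.3 mg/kg iv in PEG 300 vehicle, then cisplatin 10 mg/kg iv 3 min later. Retches and vomits are counted over 240 min and compared with vehicle controls. 4–7 animals per group.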

For test [12], the system named is Mustela putorius furo. The test can be described thus: compound was tested for antiemetic action in ferret at 3 mg/kg after peroral administration followed by emetogen (cisplatin) challenge at 10 mg/kg, iv after 60 min. This is another data set of the same source.

In general, IC50 refers to the concentration that inhibits the measured activity by half.

As for `O=c1[nH]nc(CN2CCO[C@H](OCc3cc(C(F)(F)F)cc(C(F)(F)F)c3)[C@@H]2c2ccccc2)[nH]1`, the figures for the ED50 in the test with Cavia porcellus [1], with Gerbillinae [2] and in the test with Gerbillinae [4] were 0.006 mg/kg, 0.85 mg/kg and 2.88 mg/kg, respectively. The compound also gave an ID90 with Cavia porcellus [3] of 5.4 mg/kg.

Consider `C[C@H](O[C@H]1OCCN(Cc2n[nH]c(O)n2)[C@H]1c1ccccc1)c1cc(C(F)(F)F)cc(C(F)(F)F)c1`, for which the ED50 in the test with Cavia porcellus [1] turned out to be 0.01 mg/kg; in the test with Gerbillinae [2] it was 0.16 mg/kg; with Gerbillinae [4] it was 1.11 mg/kg; in the test with Gerbillinae [5] it was 0.04 mg/kg. The compound also gave an ID90 in the test with Cavia porcellus [3] of 2.3 mg/kg. Also, the IC50 on Substance-P receptor turned out to be 0.09 nM.

As for `O=c1[nH]nc(CN2CCO[C@H](OCc3cc(C(F)(F)F)cc(C(F)(F)F)c3)[C@@H]2c2ccc(F)cc2)[nH]1`, the ED50 was 0.008 mg/kg with Cavia porcellus [1], 0.3 mg/kg with Gerbillinae [2], 1.24 mg/kg with Gerbillinae [4] and 0.07 mg/kg with Gerbillinae [5]. The compound further had an ID90 in the test on Cavia porcellus [3] of 2.3 mg/kg. Also, the IC50 on Substance-P receptor amounted to 0.07 nM.

Regarding `COc1ccc(OC(F)(F)F)cc1CN[C@H]1CCCN[C@H]1c1ccccc1` (racemic), the ED50 in the test with Cavia porcellus [1] came out at 0.01 mg/kg; in the test on Gerbillinae [2], 0.03 mg/kg; in the test on Gerbillinae [4] it was 5.37 mg/kg; in the test on Gerbillinae [5] it was 0.24 mg/kg. This compound also returned an ID90 in the test with Cavia porcellus [3] of over 10 mg/kg.

Regarding `C[C@@H](O[C@H]1OCCN(Cc2n[nH]c(=O)[nH]2)[C@H]1c1ccc(F)cc1)c1cc(C(F)(F)F)cc(C(F)(F)F)c1` [APREPITANT], the Vomits was found to be 0.5 in the test on Mustela putorius furo [6], 0.7 in the test on Mustela putorius furo [7], 0.5 in the test on Mustela putorius furo [10] and 1 with Mustela putorius furo [11]. Besides, the Control retches with Mustela putorius furo [7] worked out at 28.3; in the test on Mustela putorius furo [8], 154.8; in the test on Mustela putorius furo [10] it was 44.7; in the test on Mustela putorius furo [11], 100. Further, the Control vomits with Mustela putorius furo [7] was 3.3; with Mustela putorius furo [9], 22.3; with Mustela putorius furo [10], 5.5; with Mustela putorius furo [11] it was 12.7. In addition, the Retches with Mustela putorius furo [7] was 4.1; with Mustela putorius furo [10], 6; in the test on Mustela putorius furo [11] it was 5.3; in the test on Mustela putorius furo [12], 2.8. The ED50 in the test with Cavia porcellus [1] came to 0.008 mg/kg; in the test with Gerbillinae [2], 0.36 mg/kg; with Gerbillinae [4] it was 0.33 mg/kg; in the test on Gerbillinae [5] it was 0.04 mg/kg. Also, the ID90 with Cavia porcellus [3] turned out to be 1.8 mg/kg.

In turn, `C[C@@H](O[C@H]1OCCN(Cc2n[nH]c(=O)[nH]2)[C@H]1c1ccccc1)c1cc(C(F)(F)F)cc(C(F)(F)F)c1` registered an IC50 at Substance-P receptor of 0.88 nM.

Consider `COc1ccc(-n2nnnc2C(F)(F)F)cc1CN[C@H]1CCCN[C@H]1c1ccccc1` [VOFOPITANT], for which the ED50 in the test with Cavia porcellus [1] is 0.007 mg/kg. In the test on Cavia porcellus [3], this compound displayed an ID90 of over 10 mg/kg. At Substance-P receptor, this compound gave an IC50 of 0.08 nM.

As for `C[C@@H](O[C@H]1OCCN(Cc2n[nH]c(O)n2)[C@H]1c1ccccc1)c1cccc(C(F)(F)F)c1`, at Substance-P receptor, the IC50 was 0.27 nM. This lies in the sub-nanomolar range.

With `COc1ccc(-n2nnnc2C(F)(F)F)cc1CNC1CCCNC1c1ccccc1` (racemic), the ED50 in the test with Gerbillinae [2] is 0.04 mg/kg; in the test on Gerbillinae [4], over 10 mg/kg; in the test on Gerbillinae [5], 0.02 mg/kg.

For the compound `C[C@@H](O[C@H]1OCCN(Cc2n[nH]c(O)n2)[C@H]1c1ccccc1)c1cc(F)cc(C(F)(F)F)c1`, the IC50 on Substance-P receptor stood at 0.1 nM.
